Reference: ChEMBL document CHEMBL1156353, “Synthetic secofriedelane and friedelane derivatives as inhibitors of human lymphocyte proliferation and growth of human cancer cell lines in vitro” (J Nat Prod, 2001)
Calls of active or inactive are those of the source. No cut-off for these calls is given here.

What was measured:
MCF7 = test: Cytotoxicity against human MCF7 cells by SRB assay; assay type: functional
How it was run: (§1)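 Lines from NCI, kept adherent in RPMI-1640 with 5% heat-inactivated FBS, 2 mM glutamine, 50 µg/mL gentamicin, 37 °C, 5% CO2; plated at densities ensuring exponential growth. Growth measured by NCI screening protocol with sulforhodamine B staining; GI50 per NCI method, means ± SEM from 3-6 independent experiments in duplicate. Compounds from DMSO stocks.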

TK-10 = test: Cytotoxicity against human TK10 cells by SRB assay; assay type: functional; how it was run: as §1
UACC-62 = test: Cytotoxicity against human UACC62 cells by SRB assay; assay type: functional; how it was run: as §1
NCI-H460 = test: Cytotoxicity against human NCI-H460 cells by SRB assay; assay type: functional; how it was run: as §1
SF-268 = test: Cytotoxicity against human SF268 cells by SRB assay; assay type: functional; how it was run: as §1
T-cell [1] = test: Inhibition of PHA-induced human T cell proliferation at 100 uM after 24 hrs by MTT assay; assay type: functional, cell-based
[2] = (§2) Inhibition of PHA-induced human T cell proliferation after 24 hrs by MTT assay; assay type: functional, cell-based
How it was run: (§3)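 Human peripheral blood mononuclear cells (Histopaque-1077 isolation) stimulated with PHA 10 µg/mL as T-mitogen, in RPMI-1640 with 10% heat-inactivated FBS, 2 mM glutamine; compounds from DMSO stocks; colorimetric MTT read-out; cyclosporin A positive control. IC50 as means ± SEM from 3-6 independent experiments in duplicate.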

T-cell [3] = test: as §2; assay type: functional, cell-based; how it was run: as §3
[4] = Cytotoxicity against human T cells assessed as cell viability at IC50 after 24 hrs by MTT assay; assay type: cell-based; conditions: read-out: Activity
How it was run: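 Peripheral blood mononuclear cells from healthy volunteers (Histopaque-1077), (2-3) × 10⁶ cells/mL in RPMI-1640 with 10% heat-inactivated FBS, 2 mM glutamine, gentamicin, exposed 24 h to compound; MTT (1 mg/mL) 4 h, formazan dissolved in SDS/DMF pH 4.7 overnight at 37 °C, OD 550 nm. Viability as % of unexposed cells; below 70% counted as toxic.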

SMILES	GI50 (MCF7) [µM]	GI50 (TK-10) [µM]	GI50 (UACC-62) [µM]	GI50 (NCI-H460) [µM]	GI50 (SF-268) [µM]	Activity (T-cell [1])	IC50 [2] [µM]	Activity (T-cell [3])	viability at 24 h [4] [%]
C[C@H]1[C@@H](O)CC[C@@H]2[C@]1(C)CC[C@H]1[C@@]2(C)CC[C@@]2(C)[C@@H]3CC(C)(C)CC[C@]3(C)CC[C@]12C [EPIFRIEDELINOL]	> 100	> 100	> 100	> 100	> 100	inactive	–	–	–
C[C@H]1C(=O)C=C[C@@H]2[C@]1(C)CC[C@H]1[C@@]2(C)CC[C@@]2(C)[C@@H]3CC(C)(C)CC[C@]3(C)CC[C@]12C	> 100	> 100	> 100	> 100	> 100	inactive	–	–	–
CC(=O)O[C@@H]1CC[C@@H]2[C@](C)(CC[C@H]3[C@@]2(C)CC[C@@]2(C)[C@@H]4CC(C)(C)CC[C@]4(C)CC[C@]32C)[C@H]1C	–	–	–	–	–	inactive	–	–	–
CC1=C(O)C(=O)C[C@H]2[C@]3(C)CC[C@@]4(C)[C@@H]5CC(C)(C)CC[C@]5(C)CC[C@]4(C)[C@H]3CC[C@]12C	> 100	> 100	> 100	> 100	> 100	inactive	–	–	–
COC(=O)[C@H](C)[C@@]1(C)CC[C@H]2[C@@](C)(CC[C@@]3(C)[C@@H]4CC(C)(C)CC[C@]4(C)CC[C@]23C)[C@@H]1CC=O	> 100	> 100	> 100	> 100	> 100	inactive	–	–	–
C[C@H]1C(=O)[C@H](O)C[C@@H]2[C@]1(C)CC[C@H]1[C@@]2(C)CC[C@@]2(C)[C@@H]3CC(C)(C)CC[C@]3(C)CC[C@]12C	59.5	90.5	86	67.8	95.8	–	82.3	Dose-dependent effect	92.7
C[C@H]1[C@@H](O)[C@H](O)C[C@@H]2[C@]1(C)CC[C@H]1[C@@]2(C)CC[C@@]2(C)[C@@H]3CC(C)(C)CC[C@]3(C)CC[C@]12C [PACHYSANDIOL A]	66.4	95.7	83.3	79.4	15.5	–	79.1	Dose-dependent effect	113
C[C@H]1[C@H](O)C(=O)C[C@@H]2[C@]1(C)CC[C@H]1[C@@]2(C)CC[C@@]2(C)[C@@H]3CC(C)(C)CC[C@]3(C)CC[C@]12C	> 100	> 100	> 100	> 100	> 100	inactive	–	–	–
C[C@@H](C(=O)O)[C@@]1(C)CC[C@H]2[C@@](C)(CC[C@@]3(C)[C@@H]4CC(C)(C)CC[C@]4(C)CC[C@]23C)[C@@H]1CC=O	7	10.1	9.9	5.4	17.2	–	10.7	Dose-dependent effect	89
C[C@H]1C(=O)CC[C@@H]2[C@]1(C)CC[C@H]1[C@@]2(C)CC[C@@]2(C)[C@@H]3CC(C)(C)CC[C@]3(C)CC[C@]12C [FRIEDELINE]	> 100	> 100	> 100	> 100	> 100	inactive	–	–	–
COc1cccc2c1C(=O)c1c(O)c3c(c(O)c1C2=O)C[C@@](O)(C(=O)CO)C[C@@H]3O[C@H]1C[C@H](N)[C@H](O)[C@H](C)O1 [DOXORUBICIN]	0.055	0.57	0.094	0.0081	0.093	–	–	–	–
C[C@H]1[C@H](O)CC[C@@H]2[C@]1(C)CC[C@H]1[C@@]2(C)CC[C@@]2(C)[C@@H]3CC(C)(C)CC[C@]3(C)CC[C@]12C	> 100	> 100	> 100	> 100	> 100	inactive	–	–	–
